Source: ChEMBL document CHEMBL1914423, “New imidazo[2,1-b]thiazole derivatives: synthesis, in vitro anticancer evaluation, and in silico studies” (Eur J Med Chem, 2011)

What was measured:
Type in all cases: functional
[1] = tested on: MDA-MB-468; assay: Anticancer activity against human MDA-MB-468 cells after 48 hrs by SRB assay; details: MDA-MB-468, 48 h
[2] = tested on: UO-31; assay: Anticancer activity against human UO31 cells after 48 hrs by SRB assay; details: UO-31, 48 h
How it was run: (§1)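 NCI-60 five-dose mode: cells in RPMI 1640 with 5% FBS and 2 mM glutamine, plated at 5000–40,000 cells/well, and preincubated 24 h, with time-zero plates TCA-fixed. Drug given at five concentrations (10-fold or ½-log serial dilutions). Cold TCA fixation 60 min at 4 °C, SRB stain, Tris solubilization, A515. IC50 taken where [(Ti−Tz)/(C−Tz)]×100 = 50.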

[3] = tested on: RXF 393; assay: Anticancer activity against human RXF393 cells after 48 hrs by SRB assay; details: RXF 393, 48 h
[4] = tested on: RPMI-8226; assay: Anticancer activity against human RPMI8226 cells after 48 hrs by SRB assay; details: RPMI-8226, 48 h
[5] = tested on: NCI/ADR-RES; assay: Anticancer activity against human NCI/ADR-RES cells after 48 hrs by SRB assay
[6] = tested on: TK-10; assay: Anticancer activity against human TK10 cells after 48 hrs by SRB assay; details: TK-10, 48 h; how it was run: as §1
[7] = tested on: MDA-MB-231; assay: Anticancer activity against human MDA-MB-231 cells after 48 hrs by SRB assay; details: MDA-MB-231, 48 h
How it was run: (§2)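 NCI five-dose screen. Cells in RPMI 1640 with 5% FBS and 2 mM L-glutamine, seeded at 5000–40,000 cells/well according to doubling time, then pre-incubated 24 h at 37 °C in 5% CO2. Drugs dissolved in DMSO, five concentrations by 10-fold or 1/2-log dilution. Cells fixed with TCA, SRB-stained, A515 read. IC50 solved from [(Ti−Tz)/(C−Tz)]×100 = 50.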

[8] = tested on: NCI-H226; assay: Anticancer activity against human NCI-H226 cells after 48 hrs by SRB assay; details: NCI-H226, 48 h
[9] = tested on: MOLT-4; assay: Anticancer activity against human MOLT4 cells after 48 hrs by SRB assay; details: MOLT-4, 48 h
[10] = tested on: HCT-116; assay: Anticancer activity against human HCT116 cells after 48 hrs by SRB assay; details: HCT-116, 48 h; how it was run: as §2
[11] = tested on: SK-MEL-5; assay: Anticancer activity against human SK-MEL-5 cells after 48 hrs by SRB assay; details: SK-MEL-5, 48 h
[12] = tested on: M14; assay: Anticancer activity against human M14 cells after 48 hrs by SRB assay; details: M14, 48 h; how it was run: as §2
[13] = tested on: UACC-62; assay: Anticancer activity against human UACC62 cells after 48 hrs by SRB assay; details: UACC-62, 48 h; how it was run: as §1
[14] = tested on: OVCAR-8; assay: Anticancer activity against human OVCAR8 cells after 48 hrs by SRB assay; details: OVCAR-8, 48 h
[15] = tested on: SNB-19; assay: Anticancer activity against human SNB19 cells after 48 hrs by SRB assay; details: SNB-19, 48 h
[16] = tested on: NCI-H23; assay: Anticancer activity against human NCI-H23 cells after 48 hrs by SRB assay; details: NCI-H23, 48 h
[17] = tested on: HOP-62; assay: Anticancer activity against human HOP62 cells after 48 hrs by SRB assay; details: HOP-62, 48 h; how it was run: as §2
[18] = tested on: A549; assay: Anticancer activity against human A549 cells after 48 hrs by SRB assay; details: A549, 48 h; how it was run: as §2
[19] = tested on: SK-MEL-28; assay: Anticancer activity against human SK-MEL-28 cells after 48 hrs by SRB assay; details: SK-MEL-28, 48 h
[20] = tested on: UACC-257; assay: Anticancer activity against human UACC257 cells after 48 hrs by SRB assay; details: UACC-257, 48 h; how it was run: as §1
[21] = tested on: ACHN; assay: Anticancer activity against human ACHN cells after 48 hrs by SRB assay; how it was run: as §2
[22] = tested on: NCI-H460; assay: Anticancer activity against human NCI-H460 cells after 48 hrs by SRB assay; details: NCI-H460, 48 h
[23] = tested on: MCF7; assay: Anticancer activity against human MCF7 cells after 48 hrs by SRB assay; details: MCF7, 48 h; how it was run: as §2
[24] = tested on: SN12C; assay: Anticancer activity against human SN12C cells after 48 hrs by SRB assay
[25] = tested on: PC-3; assay: Anticancer activity against human PC3 cells after 48 hrs by SRB assay; details: PC-3, 48 h
[26] = tested on: SF-539; assay: Anticancer activity against human SF539 cells after 48 hrs by SRB assay; details: SF-539, 48 h
[27] = tested on: SNB-75; assay: Anticancer activity against human SNB75 cells after 48 hrs by SRB assay; details: SNB-75, 48 h
[28] = Anticancer activity against human Hs 578T cells after 48 hrs by SRB assay; how it was run: as §2
[29] = tested on: MDA-MB-435; assay: Anticancer activity against human MDA-MB-435 cells after 48 hrs by SRB assay; details: MDA-MB-435, 48 h; how it was run: as §2
[30] = read-out: LC50 (the source's name)

## COc1cccc(-c2nc3sccn3c2-c2ccnc(NCCNC(=O)Nc3cccc(C(F)(F)F)c3)n2)c1
[1]
  GI50: 2.63 µM
  TGI: 10.4 µM
[1]; [30]
  CC50: > 100 µM
[2]
  GI50: 2.88 µM
  TGI: 24.8 µM
[2]; [30]
  CC50: > 100 µM
[3]
  GI50: 1.77 µM
  TGI: 3.65 µM
[3]; [30]
  CC50: 7.49 µM
[4]
  GI50: 1.92 µM
  LC50: > 100 µM
  TGI: 5.11 µM
[5]
  GI50: 3.45 µM
  TGI: > 100 µM
[5]; [30]
  CC50: > 100 µM
[6]
  GI50: 3.6 µM
  TGI: 18.8 µM
[6]; [30]
  CC50: > 100 µM
[7]
  GI50: 3.47 µM
  TGI: 12 µM
[7]; [30]
  CC50: > 100 µM
[8]
  GI50: 4.58 µM
  LC50 (concentration killing 50% of tumour cells): > 100 µM
  TGI: 68.6 µM
[9]
  GI50: 3.27 µM
  TGI: 9.94 µM
[9]; [30]
  CC50: > 100 µM
[10]
  GI50: 3.45 µM
  TGI: 11.6 µM
[10]; [30]
  CC50: > 100 µM
[11]
  GI50: 4.27 µM
  TGI: 15.9 µM
[11]; [30]
  CC50: 40.6 µM
[12]
  GI50: 2.96 µM
  TGI: 8.48 µM
[12]; [30]
  CC50: 29.2 µM
[13]
  GI50: 2.55 µM
  TGI: 7.48 µM
[13]; [30]
  CC50: 27.7 µM
[14]
  GI50: 3.28 µM
  TGI: 9.79 µM
[14]; [30]
  CC50: 66.2 µM
[15]
  GI50: 7.77 µM
  TGI: > 100 µM
[15]; [30]
  CC50: > 100 µM
[16]
  GI50: 3.42 µM
  LC50 (50% lethal concentration): > 100 µM
  TGI: 76.9 µM
[17]
  GI50: 6.71 µM
  LC50 (concentration killing 50% of starting cells): > 100 µM
  TGI: 42.4 µM
[18]
  GI50: 3.82 µM
  LC50 (concentration giving 50% net tumour cell kill): > 100 µM
  TGI: 17.1 µM
[19]
  GI50: 5.36 µM
  TGI: 26.2 µM
[19]; [30]
  CC50: > 100 µM
[20]
  GI50: 4.34 µM
  TGI: 16.5 µM
[20]; [30]
  CC50: 65.9 µM
[21]
  GI50: 3.17 µM
  TGI: 19.1 µM
[21]; [30]
  CC50: > 100 µM
[22]
  GI50: 2.94 µM
  LC50: > 100 µM
  TGI: 14.4 µM
[23]
  GI50: 3.12 µM
  TGI: 13.3 µM
[23]; [30]
  CC50: > 100 µM
[24]
  GI50: 4.03 µM
  TGI: 26.5 µM
[24]; [30]
  CC50: > 100 µM
[25]
  GI50: 2.47 µM
  TGI: 11.9 µM
[25]; [30]
  CC50: > 100 µM
[26]
  GI50: 3.83 µM
  TGI: 17.1 µM
[26]; [30]
  CC50: 56.5 µM
[27]
  GI50: 3.41 µM
  TGI: 21.7 µM
[27]; [30]
  CC50: > 100 µM
[28]
  GI50: 3.15 µM
  TGI: 29 µM
[28]; [30]
  CC50: > 100 µM
[29]
  GI50: 2.95 µM
  TGI: 12.3 µM
[29]; [30]
  CC50: > 100 µM
